This is an account of results in publication PMC5647227 (ACS chemical neuroscience, 2017).

The target of test [1] is T1, hNK1 receptors (Homo sapiens, UniProt P25103). Kind of test: [3H]Substance-P competition binding assay, hNK1-CHO membranes.
For test [2], the target named is DOP receptor (Rattus norvegicus, UniProt P33533). Kind of test: Opioid receptor binding, [3H]DSLET displacement from rat brain membranes.
Test [3] relates to CCI-exposed mice. The test is described as follows: Neuropathic pain model, von Frey and cold plate tests taken together. Format: in vivo, mouse. The note with it: i.t.; for relative analgesic efficacy among hybrids in neuropathic pain model: von Frey and cold plate tests. The gist of the method: (§1)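 CCI mice, unanesthetized, received test compound in water for injections intrathecally by lumbar puncture between L5 and L6, in a 5 μL volume. Doses ranged from about 0.1 to 10 nmol/animal. The cold plate was held at 2 °C and latency to hind-paw lift was timed, with a 30 s cutoff. Testing was done at 30, 90 and 180 min after dosing. Effect was expressed as % MPE.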

The target of test [4] is MOP receptor (Cavia porcellus, UniProt A0ACM8Q262). Kind of test: Guinea pig ileum. In kind it is biochemical. The note with it: read-out: GPI IC50; representative of MOP receptor activation.
In test [5] the target is DOP receptor (Mus musculus, UniProt P32300). The test is described as follows: Mouse vas deferens. Format: biochemical.
In test [6] the test system is CCI-exposed mice. The test is described as follows: Von Frey test, tactile hypersensitivity in neuropathic pain model. In kind it is in vivo, mouse. The note with it: i.t.; for duration of effect, von Frey test: moderate dose ca. 1 nmol (1 μg). An outline of the steps: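 CCI mice, unanesthetized, received test compound in water for injections intrathecally by lumbar puncture between L5 and L6, in a 5 μL volume. Doses ranged from about 0.1 to 10 nmol/animal. Calibrated nylon monofilaments (0.6–6 g, 6 g cutoff) were applied in serial increments to the hind-paw plantar surface until paw withdrawal, shaking or licking. Testing was done at 30, 90 and 180 min after dosing. Effect was expressed as % MPE.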

Test [7] deals with naive mice. The test is described as follows: Tail-flick test, acute pain after i.t. administration. Format: in vivo, mouse. The settings on record: for duration of analgesic effect, tail-flick: 0.1 nmol; for analgesic effect in acute pain model: dose of 1 μg. On the technique in general: In hot-plate and tail-flick tests a longer latency is read as antinociception.
Test [8] concerns the target MOP receptor (Rattus norvegicus, UniProt P33535). Kind of test: Opioid receptor binding, [3H]DAMGO displacement from rat brain membranes.
Test [9] concerns the target T1, hNK1 receptors. Kind of test: Functional NK1 receptor assay. Format: cell-based.
The test system of test [10] is CCI-exposed mice. Kind of test: Cold plate test, thermal hypersensitivity in neuropathic pain model. Format: in vivo, mouse. The settings on record: i.t. The gist of the method: as §1

“Also recorded” adds a separate entry of the source. Some results are limits rather than exact numbers.

Chain of MOP receptor (Rattus norvegicus, UniProt P33535) (P33535 whole entry): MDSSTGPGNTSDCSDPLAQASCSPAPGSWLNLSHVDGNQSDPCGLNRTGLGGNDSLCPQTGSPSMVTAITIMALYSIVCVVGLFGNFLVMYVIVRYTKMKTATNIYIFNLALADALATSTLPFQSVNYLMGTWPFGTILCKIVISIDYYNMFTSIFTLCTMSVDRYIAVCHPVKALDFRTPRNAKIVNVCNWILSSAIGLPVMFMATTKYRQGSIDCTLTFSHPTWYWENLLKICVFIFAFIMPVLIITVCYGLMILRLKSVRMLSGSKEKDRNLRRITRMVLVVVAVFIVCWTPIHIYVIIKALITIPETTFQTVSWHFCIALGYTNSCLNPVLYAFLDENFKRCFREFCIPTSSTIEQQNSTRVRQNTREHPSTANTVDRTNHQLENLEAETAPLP
Chain of MOP receptor (Cavia porcellus, UniProt A0ACM8Q262) (A0ACM8Q262 1-400): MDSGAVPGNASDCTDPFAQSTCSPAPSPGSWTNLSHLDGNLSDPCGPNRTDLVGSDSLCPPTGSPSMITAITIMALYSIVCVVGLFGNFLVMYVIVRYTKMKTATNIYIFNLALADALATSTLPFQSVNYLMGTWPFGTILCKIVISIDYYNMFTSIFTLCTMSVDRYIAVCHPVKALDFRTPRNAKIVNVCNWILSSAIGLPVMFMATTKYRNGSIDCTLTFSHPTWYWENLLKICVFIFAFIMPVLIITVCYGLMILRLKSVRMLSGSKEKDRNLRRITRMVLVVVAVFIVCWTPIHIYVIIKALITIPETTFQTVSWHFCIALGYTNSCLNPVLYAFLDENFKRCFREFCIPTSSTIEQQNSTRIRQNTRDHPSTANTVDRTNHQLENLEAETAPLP
T1 sequence (P25103 whole entry): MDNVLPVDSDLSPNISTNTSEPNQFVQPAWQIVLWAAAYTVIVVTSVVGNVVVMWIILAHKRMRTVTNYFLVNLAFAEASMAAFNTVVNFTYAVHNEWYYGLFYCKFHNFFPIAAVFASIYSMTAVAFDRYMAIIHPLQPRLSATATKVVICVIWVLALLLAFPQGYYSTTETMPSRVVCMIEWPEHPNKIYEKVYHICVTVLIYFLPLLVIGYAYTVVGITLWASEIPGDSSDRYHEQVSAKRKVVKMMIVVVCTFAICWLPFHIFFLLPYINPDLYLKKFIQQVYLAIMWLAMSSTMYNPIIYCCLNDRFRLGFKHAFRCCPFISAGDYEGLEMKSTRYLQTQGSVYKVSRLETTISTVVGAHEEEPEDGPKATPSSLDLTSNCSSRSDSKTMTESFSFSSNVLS
Chain of DOP receptor (Rattus norvegicus, UniProt P33533) (P33533 whole entry): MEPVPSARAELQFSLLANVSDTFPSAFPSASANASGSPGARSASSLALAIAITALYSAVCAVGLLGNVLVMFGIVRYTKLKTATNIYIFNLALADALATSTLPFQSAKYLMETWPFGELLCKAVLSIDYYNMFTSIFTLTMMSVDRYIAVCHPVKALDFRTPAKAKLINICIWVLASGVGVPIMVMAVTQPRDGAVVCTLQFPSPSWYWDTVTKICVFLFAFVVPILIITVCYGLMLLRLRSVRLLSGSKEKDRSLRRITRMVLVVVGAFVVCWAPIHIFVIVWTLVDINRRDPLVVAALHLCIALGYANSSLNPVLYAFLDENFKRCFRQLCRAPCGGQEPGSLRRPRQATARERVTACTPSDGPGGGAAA
Chain of DOP receptor (Mus musculus, UniProt P32300) (P32300 whole entry): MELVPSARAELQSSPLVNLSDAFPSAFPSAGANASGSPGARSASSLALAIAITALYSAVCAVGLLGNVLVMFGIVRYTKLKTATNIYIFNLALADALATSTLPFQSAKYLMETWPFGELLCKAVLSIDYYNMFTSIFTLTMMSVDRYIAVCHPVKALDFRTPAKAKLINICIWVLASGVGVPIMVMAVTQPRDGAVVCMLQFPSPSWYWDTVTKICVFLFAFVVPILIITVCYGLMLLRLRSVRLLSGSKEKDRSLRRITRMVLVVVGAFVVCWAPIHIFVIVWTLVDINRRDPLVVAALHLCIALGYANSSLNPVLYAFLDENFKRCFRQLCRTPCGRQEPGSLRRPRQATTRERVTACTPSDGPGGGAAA

For the compound `Cc1cc(O)cc(C)c1C[C@H](N)C(=O)N[C@H](CCCNC(=N)N)C(=O)N[C@H]1Cc2ccccc2CN(CC(=O)N(C)Cc2ccc3ccccc3c2)C1=O` [Compound 13, H-Dmt-D-Arg-Aba-Gly-NMe-2′-methylenenaphthyl], the Ki in test [1] came to 709 nM; in test [2], 228 nM; in test [8] it was 2.8 nM. For the same compound, in [3], the “relative analgesic efficacy among hybrids in neuropathic pain model” value is recorded as “most efficient analgesic in both tests”. The figures for the IC50 in test [4] and in test [5] were 3 nM and 10 nM, respectively. Besides, the “response threshold, von Frey test” value in test [6] (lowest tested dose 0.1 nmol) is “ca. 70 % MPE”. Moreover, the “duration of effect, von Frey test” value in test [6] is “not observable 180 min after administration”. For the same compound, in test [7], the “duration of analgesic effect, tail-flick” value was “up to 180 min after administration”. Besides, in test [7] (doses raised up to ca. 10 nmol), the “analgesic effect, tail-flick” value is recorded as 60–70 % MPE. The “effect in attenuating acute pain” value in [7] (measured at three time points after administration) was ~ 60 % MPE. In [9], the Kb was 3630 nM. The “influence on response, cold plate test” value in test [10] (0.1 nmol) is “did not significantly influence the response”. For the same compound, the “effect at 180 min, cold plate test” value in test [10] (highest dose 10 nmol) is on record as “provided an effect at 180 min after administration”.
In the case of H-Dmt-D-Arg-Aba-Gly-NH2 [Compound 1], the “analgesic effect, von Frey test” value in [6] (at 30 min) is recorded as “ca. 40 % MPE”; in [6] (maximum over doses), at most 40 % MPE. Moreover, the “lowest dose raising latency of response to thermal stimuli, tail-flick” value in test [7] is 0.0013 nmol. The figures for the “analgesic effect in acute pain model” value in test [7] and in test [7] (at 180 min after administration) were about 100 % MPE and over 80 % MPE, respectively. Further, the “analgesic effect, tail-flick” value in [7] (highest dose tested 1.3 nmol, lasting up to 180 min) is reported as about 100 % MPE. In addition, the “lowest efficacious dose in acute pain model” value in test [7] (p < 0.05 vs vehicle) worked out at 0.001 nmol/5 μL/animal.
For the compound `Cc1cc(O)cc(C)c1C[C@H](N)C(=O)N[C@H](CCCNC(=N)N)C(=O)N[C@H]1Cc2ccccc2CN(CCC(=O)N2Cc3ccccc3C2)C1=O` [Compound 9, H-Dmt-D-Arg-Aba-β-Ala-isoindoline], the Ki in test [1] was over 10000 nM; in [2] it was 16 nM; in [8] it was 0.2 nM. Further, the values for the half-maximal inhibitory concentration (IC50) in test [4] and in test [5] were 5 nM and 2.1 nM, respectively.
Regarding “H-Dmt-D-Arg-Aba-Gly-NMe-3′,5′-(CF3)2-Bn [Compound 3, reference compound]”, the “response latency / alleviation of hypersensitivity in neuropathic pain model” value in test [3] (test not specified or both tests) is recorded as “ca. 60 % MPE”. Moreover, the “tail-flick effect compared with parent compound” value in test [7] was “weaker than its parent compound”.
Take `Cc1cc(O)cc(C)c1C[C@H](N)C(=O)N[C@H](CCCNC(=N)N)C(=O)N[C@H]1Cc2ccccc2CN(CCC(=O)N(Cc2ccccc2)C2CC2)C1=O` [Compound 7, H-Dmt-D-Arg-Aba-β-Ala-NcPr-Bn]: the results for the Ki in test [1], in [2] and in [8] were 520 nM, 66 nM and 2.7 nM, respectively. Also, the IC50 in [4] was 19 nM; in test [5], 6.6 nM. The compound further showed a Kb in test [9] of 6310 nM.
For `Cc1cc(O)cc(C)c1C[C@H](N)C(=O)N[C@H](CCCNC(=N)N)C(=O)N[C@H]1Cc2ccccc2CN(CCC(=O)N(Cc2cc(C(F)(F)F)cc(C(F)(F)F)c2)C2CC2)C1=O` [Compound 6, H-Dmt-D-Arg-Aba-β-Ala-NcPr-3′,5′-(CF3)2-Bn], the figures for the Ki in test [1], in test [2] and in test [8] were 735 nM, 190 nM and 47 nM, respectively. Also, the IC50 in test [4] came out at 18 nM; in test [5], 16 nM. The same compound gave a Kb in test [9] of 4370 nM.
Regarding `Cc1cc(O)cc(C)c1C[C@H](N)C(=O)N[C@H](CCCNC(=N)N)C(=O)N[C@H]1Cc2ccccc2CN(CC(=O)N2Cc3ccccc3C2)C1=O` [Compound 10, H-Dmt-D-Arg-Aba-Gly-isoindoline], the Ki in test [1] worked out at 3500 nM; in test [2], 81 nM; in [8], 0.06 nM. Moreover, the IC50 in test [4] was found to be 7.3 nM; in test [5] it was 8 nM. In test [9], this compound gave a Kb of 692000 nM.
On to `COc1ccccc1CN(C)C(=O)CN1Cc2ccccc2C[C@H](NC(=O)[C@@H](CCCNC(=N)N)NC(=O)[C@@H](N)Cc2c(C)cc(O)cc2C)C1=O` [Compound 11, H-Dmt-D-Arg-Aba-Gly-NMe-2′-OMe-Bn], for which the Ki in test [1] amounted to 501 nM; in test [2] it was 26 nM; in [8] it was 0.9 nM. In addition, the figures for the concentration for half-maximal inhibition (IC50) in test [4] and in test [5] were 5 nM and 2.4 nM, respectively. Further, the Kb in [9] was 14500 nM.
For `Cc1cc(O)cc(C)c1C[C@H](N)C(=O)N[C@H](CCCNC(=N)N)C(=O)N[C@H]1Cc2ccccc2CN(CC(=O)N(Cc2ccccc2)C2CC2)C1=O` [Compound 8, H-Dmt-D-Arg-Aba-Gly-NcPr-Bn], the Ki came to 95 nM in test [1], 68 nM in test [2] and 0.3 nM in [8]. For the same compound, the results for the IC50 in [4] and in test [5] were 10 nM and 11.2 nM, respectively. For the same compound, the Kb in test [9] was 3160 nM.
On to H-Dmt-D-Arg-Aba-β-Ala-NH2 [Compound 2], for which the “influence on response threshold, von Frey test” value in test [6] is on record as “no influence on the response threshold; also recorded: not efficacious at all”. In addition, the “analgesic effect, tail-flick” value in [7] (highest dose tested 1 nmol) is listed as at most 80 % MPE. For the same compound, the “analgesic effect, cold plate test” value in test [10] (maximum over doses) is “no more than 20 % MPE”.
With `Cc1cc(O)cc(C)c1C[C@H](N)C(=O)N[C@H](CCCNC(=N)N)C(=O)N[C@H]1Cc2ccccc2CN(CCC(=O)N(C)Cc2ccc3ccccc3c2)C1=O` [Compound 12, H-Dmt-D-Arg-Aba-β-Ala-NMe-2′-methylenenaphthyl], the Ki amounted to 612 nM in test [1], 44 nM in [2] and 0.4 nM in test [8]. Besides, the “relative analgesic efficacy among hybrids in neuropathic pain model” value in [3] is on record as “weaker in both tests”. For the same compound, the IC50 turned out to be 9 nM in test [4] and 4 nM in [5]. Further, the “duration of effect, von Frey test” value in test [6] was “not observable 180 min after administration”. In addition, the “duration of analgesic effect, tail-flick” value in test [7] is “up to 180 min after administration”. Also, the “analgesic effect, tail-flick” value in test [7] (doses raised up to ca. 10 nmol) is given as 60–70 % MPE. Besides, the Kb in test [9] is 97.7 nM.

As a reminder, the Ki is the equilibrium dissociation constant of an inhibitor or competing ligand from its target. In general, IC50 refers to the point on the concentration scale where inhibition reaches its midpoint.
